High-throughput results: PubChem, Sanford-Burnham Center for Chemical Genomics
Most compounds without a hit are left out; they make up all but 1.5% or so of the library.
CXCR6 block – inhibitors of human CXCR6 receptor. actives 0.36% (n = 360,000). inhibition, % at 20 µM. CHO-K1 PathHunter CXCR6 beta-arrestin, luminescence. O00574; in the data active means inhibition above about 34%, passing the limit was not always enough;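 further: antagonist mode with CXCL16 agonist at 10 nM final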
EBI2 antag – blocks human EBI2 receptor beta-arrestin signaling. inhibition, % at 5 µM. AID 651636. actives 0.81% (n = 360,000). EBI2 beta-arrestin recruitment, luminescence, 7a,25-OHC stimulated. P32249; in the data active means inhibition above about 38%;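 further: enzyme fragment complementation signal reports receptor beta-arrestin coupling in cells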
Target sequence (P32249 whole entry, looked up, the tested form may be a part): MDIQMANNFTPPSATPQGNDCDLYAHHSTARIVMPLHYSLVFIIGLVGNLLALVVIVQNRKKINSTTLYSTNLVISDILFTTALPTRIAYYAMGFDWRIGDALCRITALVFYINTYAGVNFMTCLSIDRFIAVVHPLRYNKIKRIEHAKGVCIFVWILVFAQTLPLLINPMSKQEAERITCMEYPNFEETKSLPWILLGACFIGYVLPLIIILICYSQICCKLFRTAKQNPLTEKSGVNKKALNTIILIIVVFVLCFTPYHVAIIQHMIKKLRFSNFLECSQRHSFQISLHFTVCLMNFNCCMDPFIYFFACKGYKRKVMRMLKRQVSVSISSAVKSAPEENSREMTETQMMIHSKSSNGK
CCR6 antagonist – antagonists of human CCR6 receptor; CHO-K1 CCR6 PathHunter beta-arrestin, luminescence, CCL20-stimulated; actives 0.49% (n = 340,000); inhibition, % at 20 µM;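 active means compounds whose inhibition of the agonist-driven luminescence signal at 20 µM reaches about 50%, limit read from the data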;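 further: cells stimulated with CCL20 at 14 nM final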
APJ antag – antagonists of human APJ apelin receptor | AID 2521 | inhibition, % at 20 µM | actives 0.32% (n = 330,000) | CHO-K1 APJ beta-arrestin complementation, luminescence | P35414;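 active means inhibition above about 40% at 20 µM, limit read from the data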;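 further: cells challenged with 10 nM apelin-13 agonist together with compound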
APJ ag – activates the human apelin receptor APJ | P35414 | CHO-K1 APJ PathHunter beta-arrestin, luminescence; 0% DMSO wells, 100% apelin | activation, % at 20 µM | actives 0.11% (n = 330,000);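 active means activation more than six SD over the plate average, tested at 20 µM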
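Test system – PathHunter CHO-K1 APJ (AGTRL-1) beta-arrestin reporter cells · Input – 1000 cells/well · Compound – single test compound dose, 20 µM final, 1% DMSO · Times – compound stimulation 90 min at 25 °C, detection 60 min · Technique – beta-gal luminescence · Read-out basis – APJ–arrestin association signal · Control set – negative DMSO alone, positive Apelin-13 at 10 nM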
CXCR6 confirm – confirmation of human CXCR6 receptor antagonists; shares compounds with CXCR6 block; CHO-K1 CXCR6 PathHunter beta-arrestin, luminescence; inhibition, % at 20 µM; actives 65% (n = 700); AID 602409;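 active means mean inhibition over four retests above 40%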;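 further: receptor stimulated with 10 nM CXCL16 agonist; beta-galactosidase fragment complementation upon beta-arrestin recruitment to receptor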
Numbers stand for hits; . = inactive; / = no result shown.

SMILES	CXCR6 block	EBI2 antag	CCR6 antagonist	APJ antag	APJ ag	CXCR6 confirm
O=C(/C=C/c1ccc(Cl)cc1)N(c1ccccn1)C1CCCCC1	59	.	.	.	.	.
CCN(CC(=O)Nc1ccc(N2CCOCC2)cc1)C(=O)COc1ccccc1OC	.	.	.	.	.	/
C#CCOC(=O)Nc1cc(C)n(-c2ccccc2)n1	.	.	.	.	.	/
Cc1ccc(Cl)cc1NC(=O)Cn1cc2c(n1)CCCC2	.	.	.	.	.	/
COC(=O)c1cc(=O)n(Cc2cccs2)c(=Nc2ccccc2)s1	.	.	.	.	.	/
Cc1cc(N)ccc1NC(=O)CN1CCOCC1	.	.	.	.	.	/
CCN1C(=O)/C(=C\c2nc3ccccc3c(=O)n2CC)c2ccccc21	.	.	.	.	.	/
Cc1cc(=O)oc2cc(OCC(=O)OCC(=O)N(C)C3CCS(=O)(=O)C3)ccc12 (stereo unspecified)	.	.	.	.	.	/
O=C(CSc1nnc(-c2ccco2)n1-c1ccccc1)N1CCOCC1	63	.	.	.	.	.
CN1C2C=C3C(C#N)=C(N)C(C#N)(C#N)[C@@H](c4ccc(Cl)cc4)[C@@H]3C1CC2 (stereo partly specified)	.	.	.	.	.	/
CCOC(=O)c1sc2nc(SCC#N)n(CC3CCCO3)c(=O)c2c1C (stereo unspecified)	61	.	.	.	.	.
COc1ccc(NC(=O)c2cc(=O)c3ccccc3o2)cn1	.	.	.	.	.	/
C/C(=N\NC(=S)NCCc1ccccc1)c1ccc(Cl)cc1Cl	54	.	/	.	.	54
CC1=NOC(=O)/C1=C\c1ccc(-c2ccc(Br)cc2C(=O)O)o1	.	.	.	.	.	/
Cc1ccc(S(=O)(=O)ON2C(=O)c3ccccc3C2=O)c(C)c1	67	.	61	/	/	.
CC(=NNC(=S)N1CCCCC1)c1cccc(C)n1	42.8	.	.	/	/	.
CCC(C(=O)Nc1c(C)cccc1C)n1c(-c2ccc(-c3ccccc3)cc2)nc2ccccc21 (stereo unspecified)	/	.	/	/	/	/
CCCCN(C(=O)c1nn(C)c(=O)c2ccccc12)c1c(N)n(CC(C)C)c(=O)[nH]c1=O	.	.	.	.	.	/
CCc1nnc(NC(=O)C2CC(=O)N(Cc3ccccc3)C2)s1 (stereo unspecified)	.	.	.	.	.	/
Cc1ccc(C(=O)NNC(=S)NC(=O)c2ccccc2)cc1	36	.	/	.	.	44
O=C1CC(c2ccco2)Cc2nc(N3CCc4ccccc4C3)ncc21 (stereo unspecified)	43.5	.	.	.	.	.
CCOc1ccc(NC(=O)Cn2sc3nc(C)cc(C)c3c2=O)cc1	38	.	.	.	.	.
O=C1C=CC2(C=C1)O[C@H](Cc1ccccc1)[C@@H](Cc1ccccc1)O2	76	85	94	/	/	71
CCc1ccc(C(O)(CNCc2ccccc2)c2ccccc2)cc1 (stereo unspecified)	.	.	.	.	.	/
CNc1cnn(-c2ccc(C)cc2)c(=O)c1Cl	56	.	.	.	.	.
SMILES	CXCR6 block	EBI2 antag	CCR6 antagonist	APJ antag	APJ ag	CXCR6 confirm
COC(=O)CN(c1ccccc1)S(=O)(=O)c1cc(Br)ccc1OC	92	.	.	.	.	.
Cc1cc(C)n(-c2c(F)c(F)c(CO)c(F)c2F)n1	.	.	.	.	.	/
COc1cc(N2C(=O)C=CC2=O)ccc1N1C(=O)C=CC1=O	106	.	107	/	/	47
Cc1cc(C)c2c(=O)n(CC(=O)Nc3ccc(Cl)cc3)sc2n1	65	.	.	.	.	.
Cc1[nH]n2c(=O)cc(-c3ccc([N+](=O)[O-])cc3)nc2c1-c1ccccc1	59	.	/	.	.	52
O=S(=O)(c1ccc(Cl)cc1)N1CCN(Cc2ccc(O)c3ncccc23)CC1	.	.	.	.	.	/
CCc1nc2c(OCCC3CCCCC3)cccn2c1N(C)C(=O)c1ccc(C)cc1	42	.	/	/	/	48
CCOc1ccc(N(CC(=O)Nc2ccccc2C(=O)N2CCOCC2)S(=O)(=O)c2ccc(F)cc2)cc1	70	.	.	.	.	.
O=c1c2ccccc2sn1-c1ccccc1	86.5	.	75.6	.	.	.
C[C@H]1CN([C@@H](C)CO)C(=O)CCCn2nncc2CO[C@@H]1CN(C)Cc1ccccc1C(F)(F)F	39	.	/	/	/	.
c1cc(-c2ccc(CN3CCOCC3)cc2)n2ccnc2c1	.	.	/	/	/	/
O=C(Nc1cc(Cl)ccc1N1CCOCC1)c1ccc(Br)o1	.	.	.	.	.	/
Cc1ccc(N2CC(NC(=O)N3CCN(C(=O)c4ccco4)CC3)CC2=O)cc1 (stereo unspecified)	.	.	.	.	.	/
COc1ccc(N2C(=O)CC(Cc3ccccc3)C2=O)cc1 (stereo unspecified)	.	.	.	.	.	/
O=c1c2c([N+](=O)[O-])cc([N+](=O)[O-])cc2sn1Cc1ccccc1	45	.	97	.	.	.
CCOc1cc(Br)c(Br)c(C=Nc2ccc(NC(C)=O)cc2)c1O	41.5	.	.	.	.	69.5
O=C(CC1CC1)Nc1ccc2c(c1)[C@@H]1C[C@H](CC(=O)NC3CCCC3)O[C@@H](CO)[C@@H]1O2	.	.	/	/	/	/
COc1ccc(C[C@@H]2OC3(C=CC(=O)C=C3)O[C@H]2Cc2ccc(OC)cc2)cc1	83	88	107	/	/	84
O=C/C(=C\Nc1ccc(Cl)cn1)c1nc2cc(Cl)ccc2o1	.	.	.	.	.	/
CCOC(=O)c1ccc(NC(=S)NC(=O)c2cncc(Br)c2)cc1	42	.	60	.	.	.
CCOC(=O)CSc1nnc(SCCN2C(=O)c3ccccc3C2=O)s1	.	.	.	.	.	/
O=C(c1ccc(-n2nc(C(F)(F)F)c3c2CCCC3)cc1)N1CCOCC1	47.4	.	.	.	.	.
CS(=O)(=O)c1ccc2nc(NC(=O)CN3CCN(Cc4ccccc4)CC3)sc2c1	40	.	.	.	.	.
COC(=O)[C@H](CCSC)NC(=O)Nc1ccc(OC)cc1OC	77.2	.	.	.	.	.
COc1cc(OC)cc(C(=O)N[C@H](C(=O)OCC(=O)c2c[nH]c3ccccc23)C(C)C)c1	.	.	.	.	.	/
O=C(CSc1nccn1-c1ncc(C(F)(F)F)cc1Cl)c1ccc(Br)cc1	80.3	.	73.9	.	.	.
CCOC(=O)c1nnc2cc(-c3ccccc3)nn2c1C	.	.	.	.	.	/
C[C@H](CO)N1C[C@H](C)[C@H](CN(C)C(=O)Nc2ccc(F)cc2)OCc2ccccc2-c2c(n(C)c3ccccc23)C1=O	41	.	/	/	/	.
COc1ccc(S(=O)(=O)Nc2cc(SCC(=O)O)c(O)c3ccccc23)cc1	.	.	.	.	.	/
